From ChEMBL document CHEMBL4406880, “Design, synthesis, and bioactivity of dihydropyrimidine derivatives as kinesin spindle protein inhibitors” (Bioorg Med Chem, 2019)

Tests used:
Format in all cases: functional
LOX IMVI = assay: Growth inhibition of human LOXIMVI cells assessed as cell viability at 1 uM incubated for 48 hrs by sulforhodamine B assay; settings: read-out: Activity
SNB-75 [1] = assay: Induction of apoptosis in human SNB75 cells assessed as early apoptotic cells at 2 uM incubated for 24 hrs by annexin V FITC and propidium iodide based flow cytometry (reference value: 0.82 %)
OVCAR-5 = assay: Growth inhibition of human OVCAR5 cells assessed as cell viability at 0.001 uM incubated for 48 hrs by sulforhodamine B assay relative to control; settings: OVCAR-5, 48 h, read-out: Activity
SK-OV-3 [2] = assay: Growth inhibition of human SKOV3 cells incubated for 48 hrs by sulforhodamine B assay; settings: SK-OV-3, 48 h
Procedure, shortened: (§1)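 NCI-60 five-dose SRB assay. Cells were exposed for 48 h to tenfold dilutions of 0.01, 0.1, 1, 10 and 100 µM, in RPMI 1640 with 5% FBS. Plates fixed with TCA at the time of drug addition served as the time-zero reference. GI50 is the concentration giving a 50% reduction in net growth. TGI is total growth inhibition. LC50 is a net 50% loss of the initial cells.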

A498 = assay: Growth inhibition of human A498 cells assessed as cell viability at 1 uM incubated for 48 hrs by sulforhodamine B assay; settings: A498, 48 h, read-out: Activity
Procedure, shortened: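 NCI-60 five-dose mode: five tenfold dilutions (0.01, 0.1, 1, 10, 100 µM) are applied for 48 h to cells in RPMI 1640 with 5% FBS at 37 °C. Endpoint is TCA fixation with sulforhodamine B read at 515 nm. % growth comes from the 0 h and control absorbances. GI50 is the concentration giving a 50% reduction in net cell growth.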

RPMI-8226 = assay: Growth inhibition of human RPMI8226 cells incubated for 48 hrs by sulforhodamine B assay; settings: RPMI-8226, 48 h
Procedure, shortened: (§2)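 NCI-60 five-dose assay, SRB end-point, same culture conditions. Compound is tested at tenfold dilutions of 0.01, 0.1, 1, 10 and 100 µM for 48 h at 37 °C, with DMSO/PBS vehicle controls. Percentage growth at each concentration is taken against untreated cells and a time-zero plate. GI50 is 50% net growth decrease, TGI is total growth inhibition, and LC50 is 50% loss of initial cells.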

SN12C = assay: Growth inhibition of human SN12C cells assessed as cell viability at 0.1 uM incubated for 48 hrs by sulforhodamine B assay; settings: read-out: Activity
SNB-75 [3] = assay: Induction of apoptosis in human SNB75 cells assessed as late apoptotic cells at 2 uM incubated for 24 hrs by annexin V FITC and propidium iodide based flow cytometry (reference value: 0.59 %)
NCI-H23 = assay: Growth inhibition of human NCI-H23 cells assessed as cell viability at 0.1 uM incubated for 48 hrs by sulforhodamine B assay; settings: NCI-H23, 48 h, read-out: Activity
EKVX = assay: Growth inhibition of human EKVX cells assessed as cell viability at 0.1 uM incubated for 48 hrs by sulforhodamine B assay; settings: read-out: Activity
MDA-MB-435 = assay: Growth inhibition of human MDA-MB-435 cells incubated for 48 hrs by sulforhodamine B assay; settings: MDA-MB-435, 48 h
Procedure, shortened: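 NCI-60 five-dose SRB assay in RPMI 1640 with 5% FBS, 37 °C, 5% CO2. Compound given at five tenfold dilutions, 0.01–100 µM, for 48 h. Adherent cells fixed with TCA, suspension cells with 16% final TCA. Bound SRB read at 515 nm and growth calculated against time-zero and untreated controls. GI50 taken from dose–response curves as the concentration giving a 50% decrease in net cell growth.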

SR = assay: Growth inhibition of human SR cells incubated for 48 hrs by sulforhodamine B assay; procedure, shortened: as §1
DU-145 = assay: Growth inhibition of human DU145 cells assessed as cell viability at 0.001 uM incubated for 48 hrs by sulforhodamine B assay relative to control; settings: DU-145, 48 h, read-out: Activity
HL-60(TB) [4] = assay: Growth inhibition of human HL-60(TB) cells incubated for 48 hrs by sulforhodamine B assay; settings: HL-60, 48 h; procedure, shortened: as §2
BT-549 = assay: Growth inhibition of human BT549 cells assessed as cell viability at 1 uM incubated for 48 hrs by sulforhodamine B assay; settings: BT-549, 48 h, read-out: Activity
KM12 = assay: Growth inhibition of human KM12 cells assessed as cell viability at 1 uM incubated for 48 hrs by sulforhodamine B assay; settings: KM12, 48 h, read-out: Activity
HL-60(TB) [5] = assay: Growth inhibition of human HL-60(TB) cells assessed as cell viability at 0.001 uM incubated for 48 hrs by sulforhodamine B assay relative to control; settings: HL-60, 48 h, read-out: Activity
HOP-92 = assay: Growth inhibition of human HOP92 cells incubated for 48 hrs by sulforhodamine B assay; settings: HOP-92, 48 h; procedure, shortened: as §2
SF-295 [6] = assay: Growth inhibition of human SF295 cells assessed as cell viability at 100 uM incubated for 48 hrs by sulforhodamine B assay; settings: SF-295, 48 h, read-out: Activity
SK-OV-3 [7] = assay: Growth inhibition of human SKOV3 cells assessed as cell viability at 100 uM incubated for 48 hrs by sulforhodamine B assay; settings: SK-OV-3, 48 h, read-out: Activity
Malme-3M = assay: Growth inhibition of human MALME-3M cells assessed as cell viability at 100 uM incubated for 48 hrs by sulforhodamine B assay; settings: read-out: Activity
SF-295 [8] = assay: Growth inhibition of human SF295 cells assessed as cell viability at 0.001 uM incubated for 48 hrs by sulforhodamine B assay relative to control; settings: SF-295, 48 h, read-out: Activity
SF-539 = assay: Growth inhibition of human SF539 cells incubated for 48 hrs by sulforhodamine B assay; settings: SF-539, 48 h; procedure, shortened: as §1
[9] = read-out: LC50 (the source's name)
[10] = read-out: pLC50 (the source's name) (converted)

Question: CC1=C(C(=O)OCc2ccccc2)C(c2ccc3c(c2)OCO3)n2c(nc3ccccc32)N1 (racemic) was tested. Which viability at 1 µM (LOX IMVI) did it give?
Answer: The viability at 1 µM was 35%.

Question: What about the Activity (SNB-75 [1]) of the same molecule?
Answer: The Activity was 7.65%.

Question: What about the viability at 0.001 µM (OVCAR-5) of the same molecule?
Answer: Its viability at 0.001 µM is 93%.

Question: And the GI50 (SK-OV-3 [2]; read-out: GI50)?
Answer: The GI50 was 0.47 µM.

Question: And the CC50 (SK-OV-3 [2]; [9])?
Answer: Its CC50 is over 100 µM.

Question: What about the TGI (SK-OV-3 [2]; read-out: TGI) of the same molecule?
Answer: The TGI was over 100 µM.

Question: And the GI50 (SK-OV-3 [2]; read-out: pGI50 (converted))?
Answer: Its GI50 is 0.468 µM.

Question: What about the CC50 (SK-OV-3 [2]; [10]) of the same molecule?
Answer: The CC50 was over 100 µM.

Question: And the TGI (SK-OV-3 [2]; read-out: pTGI)?
Answer: Its TGI is over 100 µM.

Question: And the viability at 1 µM (A498)?
Answer: The viability at 1 µM was 15%.

Question: And the CC50 (RPMI-8226; [9])?
Answer: Its CC50 is over 100 µM.

Question: And the TGI (RPMI-8226; read-out: TGI)?
Answer: The TGI was over 100 µM.

Question: What about the CC50 (RPMI-8226; [10]) of the same molecule?
Answer: Its CC50 is over 100 µM.

Question: And the TGI (RPMI-8226; read-out: pTGI)?
Answer: The TGI was over 100 µM.

Question: What about the viability at 0.1 µM (SN12C) of the same molecule?
Answer: The viability at 0.1 µM was 95%.

Question: And the Activity (SNB-75 [3])?
Answer: The Activity was 15.12%.

Question: What about the viability at 0.1 µM (NCI-H23) of the same molecule?
Answer: The viability at 0.1 µM was 92%.

Question: And the viability at 0.1 µM (EKVX)?
Answer: The viability at 0.1 µM was 95%.

Question: What about the GI50 (MDA-MB-435; read-out: GI50) of the same molecule?
Answer: Its GI50 is 0.08 µM.

Question: And the LC50 (MDA-MB-435; read-out: LC50)?
Answer: Its LC50 is over 100 µM.

Question: And the TGI (MDA-MB-435; read-out: TGI)?
Answer: Its TGI is 0.35 µM.

Question: And the GI50 (MDA-MB-435; read-out: pGI50 (converted))?
Answer: Its GI50 is 0.0851 µM.

Question: And the LC50 (MDA-MB-435; read-out: pLC50 (converted))?
Answer: Its LC50 is over 100 µM.

Question: What about the TGI (MDA-MB-435; read-out: pTGI (converted)) of the same molecule?
Answer: Its TGI is 0.347 µM.

Question: What about the GI50 (SR; read-out: GI50) of the same molecule?
Answer: The GI50 was 1.71 µM.

Question: And the CC50 (SR; [9])?
Answer: The CC50 was over 100 µM.

Question: And the TGI (SR; read-out: TGI)?
Answer: Its TGI is over 100 µM.

Question: And the GI50 (SR; read-out: pGI50 (converted))?
Answer: The GI50 was 1.7 µM.

Question: And the CC50 (SR; [10])?
Answer: Its CC50 is over 100 µM.

Question: What about the TGI (SR; read-out: pTGI) of the same molecule?
Answer: The TGI was over 100 µM.

Question: What about the viability at 0.001 µM (DU-145) of the same molecule?
Answer: Its viability at 0.001 µM is 102%.

Question: What about the GI50 (HL-60(TB) [4]; read-out: GI50) of the same molecule?
Answer: The GI50 was 0.34 µM.

Question: And the CC50 (HL-60(TB) [4]; [9])?
Answer: The CC50 was over 100 µM.

Question: And the TGI (HL-60(TB) [4]; read-out: TGI)?
Answer: The TGI was over 100 µM.

Question: What about the GI50 (HL-60(TB) [4]; read-out: pGI50 (converted)) of the same molecule?
Answer: Its GI50 is 0.339 µM.

Question: And the CC50 (HL-60(TB) [4]; [10])?
Answer: The CC50 was over 100 µM.

Question: What about the TGI (HL-60(TB) [4]; read-out: pTGI) of the same molecule?
Answer: Its TGI is over 100 µM.

Question: What about the viability at 1 µM (BT-549) of the same molecule?
Answer: Its viability at 1 µM is 49%.

Question: What about the viability at 1 µM (KM12) of the same molecule?
Answer: The viability at 1 µM was 19%.

Question: And the viability at 0.001 µM (HL-60(TB) [5])?
Answer: Its viability at 0.001 µM is 95%.

Question: And the LC50 (concentration killing 50% of initial cells) (HOP-92; read-out: LC50)?
Answer: The LC50 (concentration killing 50% of initial cells) was over 100 µM.

Question: And the TGI (HOP-92; read-out: TGI)?
Answer: The TGI was over 100 µM.

Question: What about the LC50 (concentration killing 50% of initial cells) (HOP-92; read-out: pLC50 (converted)) of the same molecule?
Answer: The LC50 (concentration killing 50% of initial cells) was over 100 µM.

Question: What about the TGI (HOP-92; read-out: pTGI) of the same molecule?
Answer: Its TGI is over 100 µM.

Question: What about the viability at 100 µM (SF-295 [6]) of the same molecule?
Answer: The viability at 100 µM was 8%.

Question: And the viability at 100 µM (SK-OV-3 [7])?
Answer: The viability at 100 µM was 42%.

Question: And the viability at 100 µM (Malme-3M)?
Answer: Its viability at 100 µM is 20%.

Question: What about the viability at 0.001 µM (SF-295 [8]) of the same molecule?
Answer: Its viability at 0.001 µM is 87%.

Question: What about the GI50 (SF-539; read-out: GI50) of the same molecule?
Answer: Its GI50 is 0.34 µM.

Question: What about the LC50 (SF-539; read-out: LC50) of the same molecule?
Answer: The LC50 was over 100 µM.

Question: What about the TGI (SF-539; read-out: TGI) of the same molecule?
Answer: Its TGI is over 100 µM.

Question: What about the GI50 (SF-539; read-out: pGI50 (converted)) of the same molecule?
Answer: Its GI50 is 0.339 µM.

Question: And the LC50 (SF-539; read-out: pLC50 (converted))?
Answer: Its LC50 is over 100 µM.

Question: What about the TGI (SF-539; read-out: pTGI) of the same molecule?
Answer: Its TGI is over 100 µM.
